Measured values pooled from the literature.
Each line is one published result; the experiments were not run side by side.
Target: Casein kinase I isoform alpha-like (CSNK1A1L, Homo sapiens, UniProt Q8N752)
Sequence (Q8N752 1-337, as in one of the studies): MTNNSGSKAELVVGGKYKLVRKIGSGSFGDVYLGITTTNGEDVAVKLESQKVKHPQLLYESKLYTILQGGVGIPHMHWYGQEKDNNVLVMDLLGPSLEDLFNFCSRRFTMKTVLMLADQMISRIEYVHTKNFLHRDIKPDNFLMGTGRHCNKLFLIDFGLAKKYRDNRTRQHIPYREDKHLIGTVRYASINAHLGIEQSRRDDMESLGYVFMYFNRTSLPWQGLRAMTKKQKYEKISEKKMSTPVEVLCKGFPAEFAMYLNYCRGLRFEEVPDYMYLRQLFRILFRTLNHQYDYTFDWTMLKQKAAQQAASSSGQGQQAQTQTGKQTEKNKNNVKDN

SMILES | effect on | technique | tested at | remaining binding
c1cnn2ncc(-c3ccnc(N4CCC45COC5)n3)c2c1 | binding | – | 1 µM | 68%
O=C(Nc1c[nH]nc1C(=O)NC1CCNCC1)c1cc(F)cc(F)c1 | binding | competition with immobilised ligand | 1 µM | 84%
C[C@@H](c1ccc(-n2cnc3c(N)ncnc32)cc1)N1CCc2nn(C)c(Cc3ccccc3)c2C1=O | binding | competition with immobilised ligand | 0.1 µM | 91%
COc1cnc(Nc2cccc(S(N)(=O)=O)c2)nc1N1CCN(c2ccccc2)CC1 | binding | competition with immobilised ligand | 1 µM | 96%
CN(C)C(=O)Cn1cc(-c2nc([C@@](C)(c3ccc(-c4cnc(N)nc4)cc3)C3CC3)no2)cn1 | cell-free assay | competition with immobilised ligand | 1 µM | 100%
Cc1cnc(Nc2ccc(C(=O)N3CCC(N4CCCC4)CC3)cc2)nc1-c1cc2ccccc2s1 | binding | competition with immobilised ligand | 1 µM | 100%
COc1ncc2cc3ccccc3nc2c1C#N | cell-free assay | competition with immobilised ligand | 5 µM | 100%
Cc1c[nH]c2nccc(Oc3c(F)cc(Nc4cc(Cl)nc(N)n4)cc3F)c12 | cell-free assay | competition with immobilised ligand | 0.1 µM | 89%
C[C@H]1CCN(c2nccc(-c3cnn4ncccc34)n2)C1 | binding | – | 1 µM | 100%
CCC(=N\O)/C(C)=C/c1ccc(F)cc1 | cell-free assay | competition with immobilised ligand | 1 µM | 78%
CC1CCCN1c1nccc(-c2cnn3ncccc23)n1 (stereo not drawn) | binding | – | 1 µM | 100%
N#Cc1ccc(Nc2ccc3[nH]c(=O)[nH]c3c2)c(Cl)c1 | cell-free assay | competition with immobilised ligand | 1 µM | 100%
CNC(=O)[C@@H]1CC[C@@H](n2c(-c3ccc4cnccc4c3)nc3ccc(C(=O)NCc4cccc(C(N)=O)c4)cc32)C1 | binding | competition with immobilised ligand | 1 µM | 100%
C[C@H](c1ccnc(Nc2nc3ccc(-c4cc(N(C)C)ncn4)cc3[nH]2)c1)N1CCN(C(=O)CC(F)(F)F)CC1 | cell-free assay | competition with immobilised ligand | 0.1 µM | 94%
O=C(NCCCN1CCOCC1)c1ccc(Nc2ncc(Cl)c(-c3ccc(Cl)s3)n2)cc1 | binding | competition with immobilised ligand | 1 µM | 100%
N[C@@H]1CCN(c2nccc(-c3cnn4ncccc34)n2)C1 | binding | – | 1 µM | 100%
Nc1ncc2c(n1)-c1c([nH]c3ccc(C#CC4CC4)cc13)CCCC2 | binding | competition with immobilised ligand | 1 µM | 99%
CN(CCCC(F)(F)F)c1nccc(-c2cnn3ncccc23)n1 | binding | – | 1 µM | 91%
O=C(c1ccc(Nc2ncc(Cl)c(-c3ccc(Cl)s3)n2)cc1)N1CCC(N2CCCC2)CC1 | binding | competition with immobilised ligand | 1 µM | 100%
CNCc1ccccc1-c1csc([C@@H](C)Nc2nc(C)nc3cc(OC)c(OC)cc23)c1 | cell-free assay | competition with immobilised ligand | 1 µM | 100%
CN(c1nccc(-c2cnn3ncccc23)n1)C1CC1 | binding | – | 1 µM | 100%
